Assay outcomes as filed in PubChem.
A selection: hits, their analogues and other compounds. The true share with any hit is near 2.1%.
cardiac RTF act – increases calcium sensitivity of human cardiac regulated thin filaments; 340,000 compounds, 0.24% hits; IANBD-labeled TnC RTF fluorescence at EC20 calcium; 0% EC20 calcium, 100% full calcium; activation, % at 7.2 µM; AID 493008;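 active = activation above the mean over all tested compounds plus 3 SD, cut at about 30% in these data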;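 note: rise in fluorescence read as greater calcium sensitivity of cardiac thin filaments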
ARNT-TACC3 inh – disrupts binding between human ARNT and TACC3; AlphaScreen His-ARNT PAS-B/GST-TACC3 binding, luminescence; TACC3 fragment carries E629A point mutation; 390,000 compounds, 0.66% hits; AID 623870; inhibition, % at 9.99 µM;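 active = mean inhibition of replicates at least 50% and at least half of replicates each reaching 50%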;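 note: 0% = complete ARNT plus TACC3 wells and 100% = ARNT alone without TACC3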
UCH37 DUB inh – human UCH37 deubiquitinating enzyme inhibition. inhibition, % (no concentration beside the values). AID 588478. 330,000 compounds, 0.33% hits. purified proteasome/UCH37, Ub-AMC cleavage fluorescence;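 active = mean inhibition over replicate wells above about 20%, limit read from the data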;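 note: 0% = compound-free wells with enzyme and 100% = wells lacking proteasome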
Target sequence (Q9Y5K5 whole entry, looked up): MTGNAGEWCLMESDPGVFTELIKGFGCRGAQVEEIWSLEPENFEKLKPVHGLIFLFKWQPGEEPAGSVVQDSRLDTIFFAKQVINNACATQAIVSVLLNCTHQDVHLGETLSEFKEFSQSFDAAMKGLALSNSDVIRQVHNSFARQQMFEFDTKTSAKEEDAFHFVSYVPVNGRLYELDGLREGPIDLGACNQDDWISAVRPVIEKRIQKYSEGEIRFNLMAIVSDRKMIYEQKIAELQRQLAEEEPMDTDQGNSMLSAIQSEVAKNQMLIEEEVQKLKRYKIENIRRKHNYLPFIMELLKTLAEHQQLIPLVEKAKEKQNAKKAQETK
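Material: human UCH37 enzyme supplied as purified proteasome complex. Measure: % inhibition of Ub-AMC cleavage fluorescence. Medium: pH 7.4 Tris-HCl (50 mM) with ovalbumin, ATP-MgCl2, DTT. Times: 30 min preincubation with enzyme, 25 min cleavage at room temperature. Detection: AMC fluorescence intensity at 355/460 nm.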
Mot1-301 SUMO – blocks SUMOylation pathway, rescuing yeast Mot1-301 growth. S. cerevisiae Mot1-301 growth rescue, ATP luminescence, 38.5C; percent above DMSO median, 100 means doubled. growth rescue, % at 18.8 µM. 320,000 compounds, 1% hits. AID 2716;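 active = every valid replicate shows activation above 250% relative to neutral control wells; inactive = the rest, any valid replicate at or below 250%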;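 note: OY570 slx delta 5 strain wells were the positive control but not used for scaling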
RTF Ca sens inh – cardiac RTF calcium desensitization; P19429+P45379; IANBD-labeled cardiac RTF, Ca2+ fluorescence; inhibition, % at 7.15 µM; 340,000 compounds, 0.12% hits; AID 493244;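 active = inhibition above the mean inhibition of all tested compounds plus 3 SD, cut at about 17% in these data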;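 note: assay run at fixed EC70 calcium of 1.6 mM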
Efflux pump inh – antifungal efflux pump inhibition, Nile Red retention; inhibition, % at 10 µM; 330,000 compounds, 0.44% hits; S. cerevisiae Candida pump triplex;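 active = plate passing quality check with inhibition over a set limit, or well fluorescence over plate mean plus 4 SD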;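 note: Nile Red retained in pooled yeast measured as flow cytometry median fluorescence; 0% = buffer negative control and 100% = Enniatin B positive control; higher means more Nile Red kept so more efflux inhibition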
Active calls of the source: *; i = inactive; · = no result shown; + = active, no number.

SMILES	cardiac RTF act	ARNT-TACC3 inh	UCH37 DUB inh	Mot1-301 SUMO	RTF Ca sens inh	Efflux pump inh
CCOc1cc(/C=N/NC(=O)c2ccc(-c3csc(Nc4ccc(C)cc4)n3)cc2)ccc1OCC(=O)O	·	5	·	·	·	·
CC(=NNC(=S)N(Cc1ccccn1)Cc1ccccn1)c1cnccn1	-3	64*	·	·	-5	·
O=C(CCC(=O)Nc1cc(C(F)(F)F)ccc1Cl)NN=Cc1cc([N+](=O)[O-])ccc1O	·	·	3	·	·	·
C(=NNc1ccc2nncn2n1)c1ccco1	·	·	12	·	·	·
O=C1CCCC2=C1C(c1ccccn1)Nc1ccc(C(=O)c3ccccc3)cc1N2 (stereo not drawn)	4	46*	14	-12	2	0
CCN(CC)C(=O)c1sc2nc(-c3ccccn3)[nH]c(=O)c2c1C	-2	61*	-9	-15	-12	0
CC(=O)c1ccc2noc(-c3ccc(Cl)cc3)c2c1	8	1	-5	5	-5	0
O=S(=O)(Nc1ccc(Cl)cc1)c1cccc2cccnc12	1	38*	4	0	-2	0
O=C(Nc1ccc2c(c1)OCO2)O[C@@H]1C[C@H]2CCCC(=O)N3CC[C@@H](C1)[C@@H]23	-2	0	2	2	-1	0
COc1ccc(C=N/N=C2/NC(=O)CC(C(=O)O)S2)cc1 (stereo not drawn)	·	·	11	·	·	·
CC(=O)Nc1ccc(NC(=O)CC(C)=NNC(=O)C(=O)Nc2ccc(C)c(Cl)c2)cc1	·	·	2	·	·	·
O=C(NN=Cc1ccc(O)cc1O)c1ccccc1NS(=O)(=O)c1cccs1	1	47*	-5	-10	-8	0
CC(C)C(=O)NC(c1cccs1)c1cc([N+](=O)[O-])c2cccnc2c1O (stereo not drawn)	-10	60*	13	155	1	0
CC(C)(C)NC(=O)CCN(/N=C/c1ccncc1)C1=NS(=O)(=O)c2ccccc21	-5	63*	·	-5	-1	0
Cn1c(-c2sc3cc(C(F)(F)F)cnc3c2-c2ccccn2)n[nH]c1=S	·	·	2	-7	·	0
COc1ccc(CCN(C)C(=O)c2cnc(C)cn2)cc1OC	-6	+	6	-22	-17	0
O=C(CSc1nc2sc3c(c2c(=O)n1-c1ccccc1)CCCC3)NN=Cc1ccccc1C(=O)O	·	·	-67	·	·	·
COc1ccc(N(C(=O)CCl)C(C(=O)NCCc2ccccc2)c2cccs2)cc1Cl (stereo not drawn)	2	-9	5	264*	8	0
Cc1ccsc1/C=N/n1c(-c2ccccn2)n[nH]c1=S	-2	61*	·	-6	-11	0
C=CCNC(=S)NNC(=O)C(CCC(C)C)CC(C)(C)O (stereo not drawn)	2	3	31*	-13	8	0
Cc1nc(C(F)(F)F)c(C(=O)N/N=C(\N)c2ccccn2)s1	2	62*	·	14	-10	0
Cc1[nH]c2ccccc2c1C=NNC(=O)c1cccs1	·	·	5	·	·	·
COc1cc(C=NNC(=O)/C(=C\c2ccc3c(c2)OCO3)NC(=O)c2ccccc2)ccc1O	·	·	-18	·	·	·
O=C(CNC(=O)c1ccc(S(=O)(=O)N2CCCC2)cc1)NN=Cc1ccc(Cl)cc1	·	·	1	·	·	·
Cc1ccc(C)n1-c1ccc(N2CCOCC2)cc1	-2	2	3	-2	0	0
SMILES	cardiac RTF act	ARNT-TACC3 inh	UCH37 DUB inh	Mot1-301 SUMO	RTF Ca sens inh	Efflux pump inh
O=C(NN=C/C=C/c1ccccc1)c1cccnc1	·	·	9	·	·	·
O=C1NC(=S)S/C1=C/c1ccc(N2CCOCC2)o1	34*	0	17	-7	-5	2
O=C(CCN1CCOCC1)N1CCc2c([nH]c3ccccc23)C1c1cccc(Cl)c1 (stereo not drawn)	-5	7	23*	-13	3	0
COc1ccc(NC(=O)CSc2nnnn2-c2ccccc2OC)c(OC)c1	1	-2	0	3	-10	0
CC(=NNC(=O)c1cccc(S(=O)(=O)Nc2ccc(C)cc2C)c1)c1ccncc1	·	·	4	·	·	·
CCn1c(C)cc(/C=C2/SC(=S)NC2=O)c1C	-3	1	4	4	6	0
C/C(=C/c1oc2ccc(O)cc2c1[N+](=O)[O-])N(C)C	-22	1	9	-20	9	0
CC(CC(=O)Nc1cc(C)ccn1)=NNC(=O)C(=O)NC(C)C	·	·	6	·	·	·
Cc1ccc(NS(=O)(=O)c2sc3ccc(Cl)cc3c2C)cc1	·	·	3	665*	·	0
O=C(NN=Cc1cc2cc3c(cc2nc1Cl)OCCO3)c1ccccc1O	·	·	-58	·	·	·
C[N+](C)(C)CCN(Cc1ccc(Cl)cc1)c1ccccn1	6	-7	-4	8	-6	0
CC(=O)c1ccc(N2Cc3ccccc3C2=NC(=O)Nc2ccc(Cl)cc2)cc1	·	·	-58	·	·	·
Cc1cc(N2CCOCC2)nc2ccc(NC(=S)N3CCN(c4ccccc4)CC3)cc12	2	28	-9	340*	-14	0
Cc1cccc(/C=C2\Oc3cc(OS(C)(=O)=O)ccc3C2=O)c1	1	8	3	4	-3	0
COc1cccc(/C=N/Nc2ncnc(Cl)c2N)c1O	-1	59*	·	-14	-1	0
CCOc1ccccc1C1C(C#N)=C(N)SC(N)=C1C#N	30*	-10	5	-1	-56	0
O=S(=O)(O)c1cc(Cl)cc(N=Nc2ccc(O)cc2O)c1O	-30	63*	·	·	15	·
CCOC(=O)C(NC(=O)CC)(Nc1ccc(S(N)(=O)=O)cc1)C(F)(F)F (stereo not drawn)	0	-2	-2	-2	-3	0
CC(=O)Oc1ccc2oc(/C=C/N(C)C)c([N+](=O)[O-])c2c1	-8	0	22*	295	-1	0
Cc1cccc2sc(N(CCCN3CCOCC3)C(=O)CS(=O)(=O)c3ccc(F)cc3)nc12	-4	-1	5	308	-8	0
CCOc1ccc(Oc2c(C=NNC(C)=O)c(C)nn2-c2ccccc2)cc1	·	·	5	·	·	·
CCCNC(=S)Nc1ccc2nc(-c3ccccn3)c(-c3ccccn3)nc2c1	5	57*	-21	304	-4	0
NC(=O)C1CCN(CC(=O)Nc2cc(Cl)ccc2Oc2ccccc2)CC1	7	-2	0	321*	-7	0
CC(=O)c1cccc(NC(=O)CC2S/C(=N/N=Cc3cccs3)NC2=O)c1 (stereo not drawn)	·	·	3	·	·	·
Cc1nnsc1Sc1ccccc1C(=O)O	6	3	2	376*	-2	0
Cc1ccc(NC(=O)C2CC2c2ccccc2)c([N+](=O)[O-])c1 (stereo not drawn)	3	46*	·	25	-7	0
COc1ccc(C=NOCC(=O)NCC(C)C)c(OC)c1	·	·	1	·	·	·
Nc1c(C(=O)c2ccc(Cl)cc2)sc2nsc(SCCN3CCOCC3)c12	33*	-9	6	155	-21	0
